Source: PubChem (Broad Institute)
DENV2 CPE – inhibitors of DENV2 cytopathic effect, primary screen, cell-based, plate reader, single concentration; 1.7% of 350,000 active; CPE inhibition, % at 9.99 µM; DENV2-infected cells, cytopathic effect rescue; in the data active means CPE inhibition above about 20%, passing the limit was not always enough; inconclusive means no clear call, values can overlap the other calls; tested in BHK-21 cells;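 further: 0% = median of neutral control wells and 100% = median of positive control wells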
rRNA inh HTS – reduced GFP signal of wild-type E. coli, primary screen, bacterial rRNA inhibitor project, GFP/RFP fluorescence, OD600, single point. E. coli WT GFP vs humanized-ribosome RFP mutants, 24 h; active compounds read low; DMSO median 0, no signal -100. GFP signal change (wild-type ribosome), % (concentration not given with the values). 1.6% of 350,000 active. AID 720706, 2013;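 active means significant combined selectivity score with lowered wild-type GFP, culture density cut under 30%, mutant RFP and density less affected; inactive means any of these conditions unmet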
PGC1a acetyl inh – inhibitors of PGC1a acetylation signal, primary screen, cell-based, U2OS, AlphaScreen, inhibitor mode; AlphaScreen anti-acetyl-lysine; with virally co-expressed GCN5 acetyltransferase; inhibition, % at 15.6 µM; 0.17% of 350,000 active;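 active means every replicate shows inhibition of at least 40%; inconclusive means mean inhibition at least 40% but some replicate below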;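 further: 0% = neutral control wells and 100% = positive control wells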
PglD inh – C. jejuni PglD acetyltransferase inhibitors, primary screen, biochemical, DTNB colorimetric, single point | AID 602405, 2012 | UDP-N-acetylbacillosamine N-acetyltransferase PglD (Campylobacter jejuni) | 0.098% of 360,000 active | inhibition, % at 12.5 µM | purified PglD enzyme, DTNB colorimetric CoA detection; in the data active means inhibition above about 16%, passing the limit was not always enough; inconclusive means no clear call, values can overlap the other calls
Env fusion inh – inhibitors of HIV-1 Env-driven cell-cell fusion, primary screen, HeLa-JRFL effector, CEM21 target cells, luciferase. inhibition, % at 12.3 µM. AID 651610, 2012. 1.1% of 360,000 active;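 active means mean replicate inhibition score of at least 50 and every replicate individually at or above 50; inconclusive means only one of the two criteria met; inactive means mean below 50 and not all replicates reaching 50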;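 further: 0% = plate neutral controls and 100% = maraviroc near 300 nM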
FN deposition inh – inhibitors of fibronectin matrix deposition, primary screen, AH1F cells, Alexa488-fibronectin fluorescence, plate reader; AH1F fibroblasts, overnight; inhibition, % at 12.6 µM; 0.086% of 350,000 active; AID 743247, 2014;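 active means mean inhibition across replicates of 30% or more, regardless of how many single replicates reach that level; inconclusive means mean under 30% yet at least half of replicates reach 30%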;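 further: positive control wells lacked labelled fibronectin entirely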
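Assay system: AH1F fibroblasts assembling fluorescent fibronectin matrix; Amount: 10000 AH1F cells per well; Buffer or medium: DMEM, 2% serum; Probe or stimulus: Alexa488-fibronectin, 24 nM final in well; Doses: single compound dose, delivered by pin transfer; Incubation: 1 h adhesion, overnight exposure; Measured by: fluorescence 485/525 nm; Read-out: fibronectin deposition inhibition.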
Numbers without * were called inactive; ? = inconclusive; . = not tested or not shown; ! = not active in a repeat; [ ] = another dose, or the depositor's remark. Hits are enriched below; roughly 3.5% of the tested compounds scored in any of these assays.

SMILES	DENV2 CPE	rRNA inh HTS	PGC1a acetyl inh	PglD inh	Env fusion inh	FN deposition inh
CC1CCCN(c2nc(N(C)c3ccccc3)nc(N)c2[N+](=O)[O-])C1 (stereo not drawn)	-5	-17*	.	.	8	-4
CCCc1nc2c(C)cc(Br)cn2c1Cc1ccc(OC)cc1C	21*	.	4	2	-26	-9
c1ccc(C(c2ccccc2)c2noc(CN3CCC(c4ccncc4)CC3)n2)cc1	7	-43*	20	1	13	3
Cc1ccc(C(=O)OCC(=O)N2C(C)CCCC2C)cc1S(=O)(=O)N1CCOCC1 (stereo not drawn)	25*	2	-11	1	.	-9
CCCC#Cc1ccc2c(c1)O[C@H](CN(C)S(=O)(=O)c1cccc(OC)c1)[C@@H](C)CN([C@@H](C)CO)S2(=O)=O	.	1	-18	.	-12[16.7 µM]	4
O=C(C(=O)c1cccnc1)c1cccnc1	15	14	2	.	9	5
CCN1C(=O)[C@H]2[C@H]3CN=C(SCc4ccc(C(=O)OC)cc4)N3[C@@](CC)(C(=O)OC)[C@H]2C1=O	-7	-3	4	2	-17	5
CCOC(=O)c1c(CS(=O)(=O)c2ccccc2)n(C)c2cc(Br)c(O)c(CN(C)C)c12	-5	-9	-22	.	67*	-5
C[C@H](CO)N1C[C@H](C)[C@H](CN(C)C(=O)Nc2ccc(C(F)(F)F)cc2)Oc2c(NC(=O)CCCCCC(=O)Nc3ccccc3N)cccc2C1=O	35*	-2	2	.	.	.
COCC(=O)Nc1ccc2c(c1)C(=O)N(C)C[C@H](OC)[C@@H](C)CN(Cc1cccnc1)[C@@H](C)CO2	2	3	-8	1	.	4
COc1cccc(S(=O)(=O)N2CCCCN3[C@H](CO)[C@H](c4ccc(C#CC(C)C)cc4)[C@H]3C2)c1	3	-58	0	-1	.	.
COc1ccc(NC(=O)N2C[C@H](O)COC[C@@H]3O[C@@H](CC(=O)N4CCN(C)CC4)CC[C@H]32)cc1	2	4	5	-1	.	3
CO[C@@H]1CN(C)C(=O)c2ccc(NC(=O)C3CCCCC3)cc2OC[C@H](C)N(C(=O)c2ccccc2)C[C@@H]1C	-10	-4	-3	-3	-48[16.7 µM]	10
Cc1ccc(CNC(=O)CN2C(=O)NC(C)(c3cccc(Br)c3)C2=O)cc1 (stereo not drawn)	4	-29*	-8	5	17	-2
COC(=O)[C@@]12C[C@@H](CC(=O)NCc3ccccc3)C(=O)N(Cc3ccco3)C1=CCC(C)(C)C2	6	-3	.	.	0	10
COc1ccc(NC(=O)N(C)C[C@@H]2Oc3c(NC(=O)Nc4ccccc4)cccc3C(=O)N([C@@H](C)CO)C[C@H]2C)cc1	-6	-3	-4	-3	-3[16.7 µM]	.
COCC(=O)N1C[C@H](C)[C@@H](OC)CN(C)C(=O)c2ccc(NC(=O)c3cc(C)on3)cc2OC[C@@H]1C	3	4	9	.	.	-6
C[C@@H]1CCCCO[C@@H](CN(C)C(=O)NC2CCCCC2)[C@H](C)CN([C@H](C)CO)C(=O)c2cc(NC(=O)Nc3ccc4c(c3)OCO4)ccc2O1	0	2	9	5	8[16.7 µM]	0
CC(NC(=O)c1ccccc1NC(=O)CN1CCc2ccccc2C1)c1ccccc1 (stereo not drawn)	-3	-4	-11	2	69*	-7
CCCNC(=O)Nc1ccc2c(c1)C(=O)N(C)C[C@@H](OC)[C@H](C)CN(Cc1ccc(-c3ccccn3)cc1)[C@@H](C)CO2	-2	0	-4	-2	14[16.7 µM]	-19
O=C(Nc1nc2cc3c(cc2s1)OCCO3)C1=COCCO1	8	-7	4	0	64*	0
CO[C@@H]1CN(C)C(=O)c2ccc(NS(C)(=O)=O)cc2OC[C@@H](C)N(Cc2nccs2)C[C@H]1C	-5	1	7	3	-12[16.7 µM]	-5
O=C(NC(=S)N1CCOCC1)c1cn(-c2ccccc2)nc1-c1ccccc1	-4	-19*	0	2	12	-1
Cc1[nH]c2ccccc2c1/C=N/NC(=O)c1cc(C(C)(C)C)[nH]n1	57*	-12	-2	5	22	4
Cc1noc(C)c1S(=O)(=O)Nc1ccc2c(c1)C(=O)N([C@@H](C)CO)C[C@H](C)[C@@H](CN(C)C(=O)Nc1ccc(C(F)(F)F)cc1)OCCCC[C@H](C)O2	13	-1	11	2	57*[16.7 µM]	.
SMILES	DENV2 CPE	rRNA inh HTS	PGC1a acetyl inh	PglD inh	Env fusion inh	FN deposition inh
COc1ccc2c(c1)-c1c(ssc1=S)C(C)(C)N2S(=O)(=O)c1ccc(C)cc1	.	.	.	.	72*	7
Cn1c2ccccc2c2cc([N+](=O)[O-])ccc21	5	8	7	.	5	12
COc1ccc([C@@H]2[C@@H]3C(=O)N(C(C)(C)C)C(=O)[C@@H]3[C@]3(CC(C)C)C(=O)N(c4ccccc4)C(=O)N23)cc1	-5	0	-3	3	81*	-5
O=C(NCc1ccco1)C1CCN(C(=O)c2cc3sccc3n2Cc2ccc(F)cc2)CC1	8	-29*	3	3	.	.
Cc1ccccc1-c1ccc([C@H]2[C@H](CO)N3CCCCN(S(=O)(=O)c4cn(C)cn4)C[C@@H]23)cc1	-3	1	-14	-5	.	.
CC1CC2=C(C(=O)O1)C(c1ccc(Cl)cc1)Nc1ccccc1N2 (stereo not drawn)	88*	6	.	.	.	7
COc1ccc(C#Cc2cnc3c(c2)C(=O)N([C@@H](C)CO)C[C@H](C)[C@H](CN(C)C(C)=O)O3)cc1	26*	2	5	3	6[16.7 µM]	-4
COc1ccc(S(=O)(=O)N[C@H]2CC[C@H](CC(=O)N3CCC(Cc4ccccc4)CC3)O[C@@H]2CO)cc1	1	8	-6	1	.	.
COc1ccccc1N1CCN(C(=O)CSc2ncccc2-c2nc3ccccc3[nH]2)CC1	.	.	4	-2	-8	2
NNC(=O)c1ccc(COc2ccc3c(c2)CCC3)cc1	6	-26*	.	.	6	5
CO[C@@H]1CN(C)C(=O)c2cc(NC(=O)c3nc4ccccc4s3)ccc2OC[C@H](C)NC[C@H]1C	24*	-4	-6	3	.	13
CCCSc1nc2c(cnn2-c2ccccc2)c(=O)n1N	18	-19*	8	3	-47	8
COc1ccc(S(=O)(=O)N2C[C@H](O)COC[C@H]3O[C@H](CC(=O)NCCCN(C)C)CC[C@@H]32)cc1	21*	0	-2	-4	.	-2
Cc1ccc(-c2nnc(-n3nc(C)cc3C)c3ccccc23)cc1	.	.	.	.	23	13
Cc1cccc(CCNS(=O)(=O)c2ccc3c(c2)NC(=O)CS3)c1	10	-35*	-3	-6	0	-4
C[C@H](CO)N1C[C@H](C)[C@@H](CN(C)S(=O)(=O)c2ccc(Cl)cc2)Oc2ccc(NS(=O)(=O)c3ccccc3)cc2C1=O	.	-1	-2	.	-4[16.7 µM]	.
